Reference: ChEMBL document CHEMBL3425494, “Design, synthesis, and antitumor evaluation of novel histone deacetylase inhibitors equipped with a phenylsulfonylfuroxan module as a nitric oxide donor” (J Med Chem, 2015)
Active and inactive are the calls of the source. The rule behind the calls is not given here.

Assays:
[1] = Cytotoxicity against human KG1 cells assessed as growth inhibition after 48 hrs by MTT assay; assay type: functional, cell-based; details: KG-1, 48 h
[2] = target: Histone deacetylase 4 (Homo sapiens, UniProt P56524); assay: Inhibition of human recombinant HDAC4 expressed in baculovirus infected insect S9 cells using Ac-Leu-GlyLys(Tfa)-AMC as substrate after 30 mins by fluorescence assay
Sequence of Histone deacetylase 4 (P56524 whole entry): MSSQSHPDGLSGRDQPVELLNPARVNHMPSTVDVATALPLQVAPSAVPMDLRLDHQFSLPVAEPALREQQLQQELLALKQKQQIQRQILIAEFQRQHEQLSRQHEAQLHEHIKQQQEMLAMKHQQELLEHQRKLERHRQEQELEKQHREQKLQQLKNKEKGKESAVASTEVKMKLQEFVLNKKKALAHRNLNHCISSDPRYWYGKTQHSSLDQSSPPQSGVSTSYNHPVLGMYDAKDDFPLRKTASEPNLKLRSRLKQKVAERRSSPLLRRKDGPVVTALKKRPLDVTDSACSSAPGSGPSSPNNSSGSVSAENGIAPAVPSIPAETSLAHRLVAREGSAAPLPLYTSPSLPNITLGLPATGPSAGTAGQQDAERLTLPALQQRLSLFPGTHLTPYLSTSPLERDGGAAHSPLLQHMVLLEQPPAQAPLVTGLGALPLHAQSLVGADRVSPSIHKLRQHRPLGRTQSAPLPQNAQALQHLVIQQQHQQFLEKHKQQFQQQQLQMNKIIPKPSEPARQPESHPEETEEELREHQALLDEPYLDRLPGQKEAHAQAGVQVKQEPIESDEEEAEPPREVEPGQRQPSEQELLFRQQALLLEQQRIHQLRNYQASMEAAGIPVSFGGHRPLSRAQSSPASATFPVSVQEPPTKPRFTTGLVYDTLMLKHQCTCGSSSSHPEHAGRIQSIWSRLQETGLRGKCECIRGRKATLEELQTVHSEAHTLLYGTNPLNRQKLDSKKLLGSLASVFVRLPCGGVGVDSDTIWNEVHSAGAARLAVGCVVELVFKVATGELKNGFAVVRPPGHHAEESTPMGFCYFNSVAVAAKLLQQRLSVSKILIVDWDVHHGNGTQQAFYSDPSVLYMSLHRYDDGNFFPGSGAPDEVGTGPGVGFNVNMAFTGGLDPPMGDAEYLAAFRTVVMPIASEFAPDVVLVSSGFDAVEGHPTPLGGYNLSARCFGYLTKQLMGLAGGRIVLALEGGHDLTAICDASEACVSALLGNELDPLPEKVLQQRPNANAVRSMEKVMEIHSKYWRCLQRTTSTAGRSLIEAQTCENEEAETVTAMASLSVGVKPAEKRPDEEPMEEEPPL

[3] = system: HEL; assay: animal or person; assay type: functional, Homo sapiens; details: Mus musculus, po, read-out: TGI
[4] = target: Histone deacetylase 2 (Homo sapiens) (UniProt Q92769); details: MV4-11, 12.5 to 200 nM
Sequence of Histone deacetylase 2 (Homo sapiens) (Q92769 whole entry): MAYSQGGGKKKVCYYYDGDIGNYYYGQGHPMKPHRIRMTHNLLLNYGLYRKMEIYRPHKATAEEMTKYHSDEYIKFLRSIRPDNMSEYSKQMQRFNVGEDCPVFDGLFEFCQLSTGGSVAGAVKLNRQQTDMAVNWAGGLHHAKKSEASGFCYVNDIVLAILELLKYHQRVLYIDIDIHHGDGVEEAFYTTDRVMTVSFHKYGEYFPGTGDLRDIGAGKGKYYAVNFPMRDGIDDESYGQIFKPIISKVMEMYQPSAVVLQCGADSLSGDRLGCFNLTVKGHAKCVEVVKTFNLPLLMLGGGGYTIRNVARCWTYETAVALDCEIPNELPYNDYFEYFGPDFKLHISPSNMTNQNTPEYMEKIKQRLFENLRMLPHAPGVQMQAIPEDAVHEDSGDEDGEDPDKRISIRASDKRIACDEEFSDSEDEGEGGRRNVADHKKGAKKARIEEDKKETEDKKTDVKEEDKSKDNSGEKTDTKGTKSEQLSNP

[5] = target: Histone deacetylase 2 (Homo sapiens) (UniProt Q92769); details: HEL, 1 to 10 uM
[6] = system: Mus musculus; assay: Toxicity in BALB/c-nu mouse xenografted with human HEL cells assessed as body weight loss at 120 mg/kg/day, po administered for 21 days measured everyday during compound dosing; assay type: organism-based; parameters: route oral; details: in vivo, 504 h
Outline: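 Male BALB/c-nu mice with s.c. HEL xenografts, 6 per group, given 120 mg/kg/day orally for 21 days; vehicle group received PBS containing DMSO. Body weight monitored regularly during treatment; mean ± SD.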

[7] = target: Histone deacetylase 2 (Homo sapiens) (UniProt Q92769); details: HEL, 10 uM
[8] = Cytotoxicity against human HCT116 cells assessed as growth inhibition after 48 hrs by MTT assay; assay type: functional, cell-based; details: HCT-116, 48 h
[9] = target: Histone deacetylase 3 (Homo sapiens, UniProt O15379); assay: Inhibition of full length human recombinant HDAC3 expressed in baculovirus infected insect S9 cells using Ac-Leu-GlyLys(Ac)-AMC as substrate after 30 mins by fluorescence assay
Sequence of Histone deacetylase 3 (O15379 whole entry): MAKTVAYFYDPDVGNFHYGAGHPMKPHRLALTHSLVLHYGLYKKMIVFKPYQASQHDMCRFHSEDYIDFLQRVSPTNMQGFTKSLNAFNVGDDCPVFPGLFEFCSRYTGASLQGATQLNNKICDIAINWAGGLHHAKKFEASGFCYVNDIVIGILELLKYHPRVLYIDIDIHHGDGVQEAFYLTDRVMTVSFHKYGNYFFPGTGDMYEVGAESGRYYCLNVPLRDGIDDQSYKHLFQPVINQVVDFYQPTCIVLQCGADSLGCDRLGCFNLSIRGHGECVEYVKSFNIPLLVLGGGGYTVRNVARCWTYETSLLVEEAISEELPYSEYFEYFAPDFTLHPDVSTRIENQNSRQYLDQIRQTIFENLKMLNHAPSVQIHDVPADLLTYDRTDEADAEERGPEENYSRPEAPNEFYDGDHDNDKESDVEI

[10] = system: HEL; assay: Antitumor activity against human HEL cells xenografted in BALB/c-nu mouse assessed as decrease in tumor volume at 120 mg/kg/day, po administered for 21 days measured every 3 days during compound dosing relative to control; assay type: functional
[11] = target: T1, Histone deacetylase 8 (Homo sapiens, UniProt Q9BY41); assay: Inhibition of full length human recombinant HDAC8 expressed in baculovirus infected insect S9 cells using Ac-Leu-GlyLys(Tfa)-AMC as substrate after 30 mins by fluorescence assay
T1 sequence (Q9BY41 whole entry): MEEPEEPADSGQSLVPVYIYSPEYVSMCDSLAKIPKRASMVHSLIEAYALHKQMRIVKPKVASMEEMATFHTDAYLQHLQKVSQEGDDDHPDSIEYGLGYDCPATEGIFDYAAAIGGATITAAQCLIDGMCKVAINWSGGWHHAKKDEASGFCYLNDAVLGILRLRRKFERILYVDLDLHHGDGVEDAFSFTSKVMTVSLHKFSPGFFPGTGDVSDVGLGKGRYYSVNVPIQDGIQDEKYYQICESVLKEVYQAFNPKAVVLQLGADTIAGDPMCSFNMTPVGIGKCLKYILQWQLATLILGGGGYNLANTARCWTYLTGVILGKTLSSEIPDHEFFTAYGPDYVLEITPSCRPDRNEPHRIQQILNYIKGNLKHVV

[12] = target: Histone deacetylase 1 (Homo sapiens) (UniProt Q13547); details: MV4-11, 12.5 to 200 nM
Sequence of Histone deacetylase 1 (Homo sapiens) (Q13547 whole entry): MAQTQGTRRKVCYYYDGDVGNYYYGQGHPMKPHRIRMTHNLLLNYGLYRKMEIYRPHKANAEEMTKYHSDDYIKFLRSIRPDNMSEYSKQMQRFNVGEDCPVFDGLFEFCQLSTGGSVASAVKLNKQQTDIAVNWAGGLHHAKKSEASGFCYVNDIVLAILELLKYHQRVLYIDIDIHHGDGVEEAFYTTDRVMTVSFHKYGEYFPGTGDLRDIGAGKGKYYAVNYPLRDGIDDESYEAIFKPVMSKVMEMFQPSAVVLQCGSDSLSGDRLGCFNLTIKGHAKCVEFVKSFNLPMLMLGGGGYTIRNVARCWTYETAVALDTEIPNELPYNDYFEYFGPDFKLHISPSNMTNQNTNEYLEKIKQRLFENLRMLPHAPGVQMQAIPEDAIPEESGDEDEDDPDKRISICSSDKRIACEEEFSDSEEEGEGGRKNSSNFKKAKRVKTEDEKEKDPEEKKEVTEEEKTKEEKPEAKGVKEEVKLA

[13] = Cytotoxicity against human MDA cells assessed as growth inhibition after 48 hrs by MTT assay; assay type: functional, cell-based
[14] = system: HEL; assay: Antitumor activity against human HEL cells xenografted in BALB/c-nu mouse assessed as inhibition of tumor growth at 100 mg/kg/day, po administered for 21 days measured every 3 days during compound dosing relative to control; assay type: functional; details: read-out: TGI
Outline: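 HEL s.c. xenografts in male BALB/c-nu mice (6–8 weeks), randomized at ~100 mm³, 6 per group; daily oral dosing for 21 days versus PBS/DMSO vehicle group. […] Student's two-tailed t test, p < 0.05.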

[15] = system: HEL; assay: Antitumor activity against human HEL cells xenografted in po dosed BALB/c-nu mouse administered for 21 days measured every 3 days during compound dosing; assay type: functional, organism-based
Outline: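 Subcutaneous HEL xenograft in right flank of male athymic nude mice, 6 per group, dosing started at ~100 mm³. Oral administration at 100 or 120 mg/kg/day for 21 consecutive days; controls given PBS containing DMSO. Tumors measured by caliper every 3 days (V = ab²/2); tumors weighed after sacrifice; mean ± SD.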

[16] = system: Mus musculus; assay: Toxicity in BALB/c-nu mouse xenografted with human HEL cells assessed as effect on spleen at 120 mg/kg/day, po administered for 21 days; assay type: organism-based; parameters: route oral; details: in vivo, 504 h
Outline: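 Nude mice bearing HEL xenografts dosed orally 120 mg/kg/day for 21 days, 6 per group, controls on PBS/DMSO vehicle. After treatment, mice sacrificed and dissected to examine internal organs.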

IC50 [2]: 30 nM
inhibition [4]: Active
inhibition [5]: Active
inhibition [7]: inactive
IC50 [9]: 532 nM
IC50 [11]: 343 nM
inhibition [12]: Active
Structure (SMILES): O=C(CCCCCOc1no[n+]([O-])c1S(=O)(=O)c1ccccc1)NO
IC50 [1]: 1750 nM
inhibition in vivo at 120 mg/kg/day [3]: 48%
Activity [6]: Non-toxic
IC50 [8]: 1510 nM
T/C [10]: 39%
IC50 [13]: 2250 nM
inhibition in vivo at 100 mg/kg/day [14]: 38%
Activity [15]: Dose-dependent effect
Activity [16]: Non-toxic
